From ChEMBL document CHEMBL3351347, “Eight pairs of epimeric triterpenoids involving a characteristic spiro-E/F ring from Abies faxoniana” (J Nat Prod, 2015)
Active and inactive are the calls of the source. The rule behind the calls is not given here.

How the values were obtained:
[1] = tested on: HepG2; test: Cytotoxicity against human HepG2 cells after 24 hrs by MTT assay; type: functional, cell-based; settings: HepG2, 24 h
Method in brief: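 Cells grown in DMEM with 10% FBS, penicillin/streptomycin at 37 °C, 5% CO2. MTT (5 mg/mL solution) added for 2−4 h at 37 °C, formazan dissolved in DMSO, absorbance read at 570 nm. Viability = mean OD of treated wells / DMSO-control OD; IC50 from viability.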

[2] = Cytotoxicity against human HuH7 cells after 24 hrs by MTT assay; type: functional, cell-based; settings: Huh-7, 24 h
Method in brief: (§1)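 Cells grown in DMEM with 10% FBS, penicillin/streptomycin at 37 °C, 5% CO2. […] MTT (5 mg/mL solution) added for 2−4 h at 37 °C, formazan dissolved in DMSO, absorbance read at 570 nm. Viability = mean OD of treated wells / DMSO-control OD; IC50 from viability.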

[3] = tested on: SMMC-7721; test: Cytotoxicity against human SMMC7721 cells after 24 hrs by MTT assay; type: functional, cell-based; settings: SMMC-7721, 24 h; method in brief: as §1
[4] = Cytotoxicity against human QSG7701 cells after 24 hrs by MTT assay; type: cell-based; settings: QSG7701, 24 h; method in brief: as §1
[5] = tested on: Huh-7; test: Induction of cell cycle arrest in human HuH7 cells assessed as increase in accumulation at G2/M phase at 5 to 20 uM after 24 hrs by propidium iodide staining based flow cytometry; type: functional
Method in brief: (§2)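 Huh7 exposed 24 h to 5, 10, 20 μM. Cells washed in PBS with 2% FBS, then 3 × 10^5 cells/mL fixed overnight in cold absolute EtOH at 4 °C. After two PBS washes, stained with PI solution (3.8 mM sodium citrate, 20 μg/mL PI in PBS) plus RNase A, 30 min at room temperature in the dark. DNA content read by flow cytometry; means ± SEM, three independent experiments.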

[6] = tested on: Huh-7; test: Induction of cell cycle arrest in human HuH7 cells assessed as reduction in accumulation at G0/G1 phase at 5 to 20 uM after 24 hrs by propidium iodide staining based flow cytometry; type: functional; method in brief: as §2
[7] = tested on: Huh-7; test: Induction of cell cycle arrest in human HuH7 cells assessed as reduction in accumulation at S phase at 5 to 20 uM after 24 hrs by propidium iodide staining based flow cytometry; type: functional; method in brief: as §2
[8] = tested on: Huh-7; test: Induction of apoptosis in human HuH7 cells at 5 to 20 uM after 24 hrs by annexin V-FITC and propidium iodide double staining based flow cytometry; type: functional, cell-based
Method in brief: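 Huh7 exposed 24 h to 5, 10, 20 μM, then collected, PBS-washed and resuspended in binding buffer with annexin V-FITC (10 μg/mL) for 10 min in the dark. PI (20 μg/mL) added, samples read by flow cytometry immediately. Means ± SEM, three independent experiments.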

[9] = tested on: Huh-7; test: Induction of intracellular ROS production in human HuH7 cells at 5 to 20 uM after 24 hrs by carboxy-H2DCFDA staining based flow cytometry; type: functional, cell-based
Method in brief: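 Huh7 exposed 24 h to 5, 10, 20 μM, harvested, PBS-washed, then loaded in DMEM with 10 μM carboxy-H2DCFDA for 30 min at 37 °C. Washed again; fluorescence measured by flow cytometry as an index of intracellular ROS.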

[10] = tested on: Huh-7; test: Induction of intracellular ROS production in human HuH7 cells at 20 uM pre-treated with 10 mM ROS scavenger NAC measured after 24 hrs post dose by carboxy-H2DCFDA staining based flow cytometry

Structure (SMILES) | IC50 [1] | IC50 [2] | IC50 [3] | IC50 [4] | Activity [5] | Activity [6] | Activity [7] | Activity [8] | Activity [9] | Activity [10]
C[C@@H]1C[C@@]2(C[C@@H](C)[C@@]3(CC[C@@]4(C)C5=CC[C@H]6C(C)(C)[C@H](O)CC[C@]6(C)[C@@H]5CC[C@@]43C)O2)OC1=O | > 50 µM | 16.4 µM | 19.1 µM | 17.6 µM |  |  |  |  |  | 
C[C@@H]1C[C@@]2(C[C@@H](C)[C@@]3(CC[C@@]4(C)C5=C(C(=O)C[C@@]43C)[C@@]3(C)CCC(=O)C(C)(C)[C@@H]3CC5)O2)OC1=O | 31.2 µM | > 50 µM | > 50 µM | 26.8 µM |  |  |  |  |  | 
C[C@@H]1C[C@]2(C[C@@H](C)[C@@]3(CC[C@@]4(C)C5=CC[C@H]6C(C)(C)C(=O)CC[C@]6(C)[C@@H]5CC[C@@]43C)O2)OC1=O | 14.1 µM | 13.5 µM | 20.7 µM | 15.5 µM |  |  |  |  |  | 
COC(=O)[C@H](C)CC(=O)C[C@@H](C)[C@]1(C)CC[C@@]2(C)C3=CC[C@H]4C(C)(C)[C@H](O)CC[C@]4(C)[C@@H]3CC=C21 | > 50 µM | > 50 µM | > 50 µM | > 50 µM |  |  |  |  |  | 
C[C@H](CC(=O)C[C@@H](C)[C@]1(C)CC=C2C3=CC[C@H]4C(C)(C)[C@H](O)CC[C@]4(C)[C@@H]3CC[C@]21C)C(=O)O | > 50 µM | > 50 µM | > 50 µM | 42.4 µM |  |  |  |  |  | 
C/C(=C/CC[C@@H](C)[C@H]1CC[C@@]2(C)C3=CC[C@H]4C(C)(C)C(=O)CC[C@]4(C)[C@@H]3CC[C@]12C)C(=O)O | 24 µM | > 50 µM | > 50 µM | > 50 µM |  |  |  |  |  | 
C[C@@H]1C[C@]2(C[C@@H](C)[C@@]3(CC[C@@]4(C)C5=CC[C@H]6C(C)(C)[C@H](O)CC[C@]6(C)[C@@H]5CC[C@@]43C)O2)OC1=O | > 50 µM | 16.4 µM | 19.1 µM | 17.6 µM |  |  |  |  |  | 
C[C@@H]1C[C@@]2(C[C@@H](C)[C@@]3(CC[C@@]4(C)C(=O)[C@@]5(CC[C@@]43C)[C@@H](O)C[C@H]3C(C)(C)C(=O)CC[C@@]35C)O2)OC1=O | 15.4 µM | 12.3 µM | 10.1 µM | 8.2 µM |  |  |  |  |  | 
C[C@@H]1C[C@]2(C[C@@H](C)[C@@]3(CC[C@@]4(C)C(=O)[C@@]5(CC[C@@]43C)[C@@H](O)C[C@H]3C(C)(C)C(=O)CC[C@@]35C)O2)OC1=O | 15.4 µM | 12.3 µM | 10.1 µM | 8.2 µM |  |  |  |  |  | 
C[C@@H]1C[C@@H](C[C@@H](C)[C@@]2(O)CC[C@@]3(C)C4=C(CC[C@@]32C)[C@@]2(C)CCC(=O)C(C)(C)[C@@H]2CC4)OC1=O | > 50 µM | 40.1 µM | 34.6 µM | 37 µM |  |  |  |  |  | 
C[C@@H]1C[C@@]2(C[C@@H](C)[C@@]3(CC[C@@]4(C)[C@H]5CC[C@H]6C(C)(C)[C@H](O)CC[C@@]67C[C@]57CC[C@@]43C)O2)OC1=O | 21.1 µM | 16 µM | 25.2 µM | > 50 µM |  |  |  |  |  | 
C[C@@H]1C[C@@]2(C[C@@H](C)[C@@]3(CC[C@]4(C)[C@]3(C)CC[C@@]35O[C@@]43[C@@H](OC(=O)Cc3ccccc3)C[C@H]3C(C)(C)C(=O)CC[C@@]35C)O2)OC1=O | > 50 µM | > 50 µM | > 50 µM | > 50 µM |  |  |  |  |  | 
CC1=CC(O)(C[C@@H](C)C2=CC[C@@]3(C)C4=C(CC[C@]23C)[C@@]2(C)CCC(=O)C(C)(C)[C@@H]2CC4)OC1=O (some centres not stated) [NEOABIESLACTONE E] | 16.7 µM | 20.9 µM | 13.4 µM | 10.1 µM |  |  |  |  |  | 
C[C@@H]1C[C@]2(C[C@@H](C)[C@@]3(CC[C@@]4(C)[C@H]5CC[C@H]6C(C)(C)[C@H](O)CC[C@@]67C[C@]57CC[C@@]43C)O2)OC1=O | 21.1 µM | 16 µM | 25.2 µM | > 50 µM |  |  |  |  |  | 
C[C@@H]1C[C@@]2(C[C@@H](C)[C@@]3(CC[C@@]4(C)C5=CC[C@H]6C(C)(C)C(=O)CC[C@]6(C)[C@@H]5CC[C@@]43C)O2)OC1=O | 14.1 µM | 13.5 µM | 20.7 µM | 15.5 µM |  |  |  |  |  | 
C[C@@H]1C[C@]2(C[C@@H](C)[C@@]3(CC[C@@]4(C)C5=C(C(=O)C[C@@]43C)[C@@]3(C)CCC(=O)C(C)(C)[C@@H]3CC5)O2)OC1=O | 31.2 µM | > 50 µM | > 50 µM | 26.8 µM |  |  |  |  |  | 
CC(=O)O[C@@H]1CC[C@]23C[C@@]24CC[C@@]2(C)[C@@](C)(CC[C@]25O[C@]2(C[C@@H](C)C(=O)O2)C[C@H]5C)[C@H]4CC[C@H]3C1(C)C | 9.8 µM | 7.5 µM | 10.7 µM | > 50 µM | Active | Active | Active | Dose-dependent effect | Active | inactive
CO[C@@H]1CC[C@@]2(C)[C@@H](C[C@H](O)[C@@]23CC[C@]2(C)[C@@H]([C@H](C)C[C@@H]4C=C(C)C(=O)O4)CC[C@@]2(C)C3=O)C1(C)C | 20.6 µM | 35.1 µM | > 50 µM | > 50 µM |  |  |  |  |  | 
C[C@@H]1C[C@@]2(C[C@@H](C)[C@@]3(CC[C@@]4(C)[C@H]5CC[C@H]6C(C)(C)C(=O)CC[C@]6(C)[C@@H]5CC[C@@]43C)O2)OC1=O | > 50 µM | 18.4 µM | 28.3 µM | > 50 µM |  |  |  |  |  | 
C/C(=C/CC[C@@H](C)[C@H]1CC[C@@]2(C)C3=CC[C@H]4C(C)(C)[C@@H](O)CC[C@]4(C)[C@@H]3CC[C@]12C)C(=O)O | > 50 µM | > 50 µM | > 50 µM | > 50 µM |  |  |  |  |  | 
C[C@@H]1C[C@]2(C[C@@H](C)[C@@]3(CC[C@]4(C)[C@]3(C)CC[C@@]35O[C@@]43[C@@H](OC(=O)Cc3ccccc3)C[C@H]3C(C)(C)C(=O)CC[C@@]35C)O2)OC1=O | > 50 µM | > 50 µM | > 50 µM | > 50 µM |  |  |  |  |  | 
C[C@@H]1C[C@]2(C[C@@H](C)[C@@]3(CC[C@@]4(C)[C@H]5CC[C@H]6C(C)(C)C(=O)CC[C@]6(C)[C@@H]5CC[C@@]43C)O2)OC1=O | > 50 µM | 18.4 µM | 28.3 µM | > 50 µM |  |  |  |  |  | 
COc1cccc2c1C(=O)c1c(O)c3c(c(O)c1C2=O)C[C@@](O)(C(=O)CO)C[C@@H]3O[C@H]1C[C@H](N)[C@H](O)[C@H](C)O1 [DOXORUBICIN] |  | 0.7 µM | 0.3 µM | 2.9 µM |  |  |  |  |  | 
CC(=O)O[C@@H]1CC[C@]23C[C@@]24CC[C@@]2(C)[C@@](C)(CC[C@]25O[C@@]2(C[C@@H](C)C(=O)O2)C[C@H]5C)[C@H]4CC[C@H]3C1(C)C | 9.8 µM | 7.5 µM | 10.7 µM | > 50 µM | Active | Active | Active | Dose-dependent effect | Active | inactive
